Active and inactive are the calls of the source. The calls are words filed in the database; no cut-off is given here.
Assays:
[1] = Inhibition of beta-hematin formation; assay type: functional
Candida albicans [2] = assay: Antifungal activity against Candida albicans ATCC 90028 at 20 ug/ml; assay type: functional, organism-based
Staphylococcus aureus [3] = assay: Antibacterial activity against methicillin-resistant Staphylococcus aureus ATCC 43300 at 20 ug/ml by CLSI method; assay type: functional, organism-based
Method in brief: (§1)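 Broth dilution method (NCCLS M7-A5). […] MIC is the lowest concentration allowing no detectable growth. MBC is the lowest concentration killing the organism. Highest test concentration was 20 µg/mL.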

Vero = assay: Cytotoxicity against african green monkey Vero cells up to 10 ug/ml by neutral red assay; assay type: cell-based; settings: chlorocebus sabaeus
Method in brief: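 Vero (monkey kidney) cells were exposed up to a highest concentration of 10 µg/mL. Viability was read by neutral red uptake.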

Nakaseomyces glabratus = assay: Antifungal activity against Candida glabrata at 20 ug/ml; assay type: functional, organism-based
Leishmania donovani = assay: Antileishmanial activity against promastigotes of Leishmania donovani by alamar blue assay; assay type: functional, organism-based; settings: for IC50: read-out: IC50
Cryptococcus neoformans = assay: Antifungal activity against Cryptococcus neoformans ATCC 90113; assay type: functional, organism-based
Pichia kudriavzevii = assay: Antifungal activity against Candida krusei at 20 ug/ml; assay type: functional, organism-based
[4] = tested on: Mycobacterium intracellulare; assay: Antibacterial activity against Mycobacterium intracellular ATCC 23068 at 20 ug/ml by CLSI method; assay type: functional, organism-based
[5] = Hematotoxicity against RBC assessed as formation of methemoglobin at 20 ug/ml relative to control; assay type: cell-based; settings: erythrocyte
Method in brief: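 Metabolism-linked methemoglobin toxicity in vitro. Percent MetHb formation was determined at 20 µg/mL of compound relative to vehicle control.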

Aspergillus fumigatus = assay: Antifungal activity against Aspergillus fumigatus ATCC 90906 at 20 ug/ml; assay type: functional, organism-based
Staphylococcus aureus [6] = assay: Antibacterial activity against methicillin-resistant Staphylococcus aureus ATCC 43300 by CLSI method; assay type: functional, organism-based; method in brief: as §1
Plasmodium falciparum [7] = assay: Antimalarial activity against chloroquine-sensitive Plasmodium falciparum D6 by LDH assay; assay type: functional, organism-based
Method in brief: (§2)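 Antiplasmodial activity was measured in vitro against P. falciparum blood-stage cultures. Read-out was parasite lactate dehydrogenase (LDH) activity, with IC50 values expressed in µg/mL. The same protocol was used for the D6 and W2 strains.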

Plasmodium falciparum [8] = assay: Antimalarial activity against chloroquine-resistant Plasmodium falciparum W2 by LDH assay; assay type: functional, organism-based; settings: Plasmodium falciparum, W2; read-out: IC50; method in brief: as §2
[9] = tested on: Mycobacterium intracellulare; assay: Antibacterial activity against Mycobacterium intracellular ATCC 23068 by CLSI method; assay type: functional, organism-based
Candida albicans [10] = assay: Antifungal activity against Candida albicans ATCC 90028; assay type: functional, organism-based
Plasmodium berghei [11] = assay: Antimalarial activity against Plasmodium berghei infected in mouse assessed as complete elimination of malaria parasites from animals at 100 mg/kg, po qd for 4 days measured up to 60 days; assay type: functional, organism-based; design: dose 100 mg/kg
Method in brief: (§3)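 Rodent P. berghei (sensitive strain) blood-schizontocidal model, 6 mice per group. Compounds were given orally once daily for 4 days at 10, 25, 50 or 100 mg/kg/day. Cure meant complete parasite elimination with survival to day D+60.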

Plasmodium berghei [12] = assay: Antimalarial activity against Plasmodium berghei infected in mouse assessed as negative parasitemia level at 10 mg/kg, po qd for 4 days measured up to 7 days; assay type: functional, organism-based; design: dose 10 mg/kg
Method in brief: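 Mice infected with P. berghei (sensitive strain), 6 per group, dosed orally at 10–100 mg/kg/day × 4. Suppression meant negative parasitemia in all treated animals up to D+7. Survivors were counted at D+60.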

Plasmodium berghei [13] = assay: Antimalarial activity against Plasmodium berghei infected in mouse assessed as complete elimination of malaria parasites from animals at 50 mg/kg, po qd for 4 days measured up to 60 days; assay type: functional, organism-based; design: dose 50 mg/kg; method in brief: as §3
Plasmodium berghei [14] = assay: Antimalarial activity against Plasmodium berghei infected in mouse assessed as complete elimination of malaria parasites from animals at 25 mg/kg, po qd for 4 days measured up to 60 days; assay type: functional, organism-based; design: dose 25 mg/kg; method in brief: as §3
[15] = Plasmodium falciparum, D6, read-out: IC50

| SMILES | IC50 [1] | MFC (Candida albicans [2]) | MIC (Candida albicans [2]) | MBC (Staphylococcus aureus [3]) | Activity (Vero) | Activity (Nakaseomyces glabratus) | IC90 (Leishmania donovani; Leishmania donovani) | IC50 (Leishmania donovani; Leishmania donovani) | IC50 (Cryptococcus neoformans) | MIC (Cryptococcus neoformans) | Activity (Pichia kudriavzevii) | MBC [4] | MIC [4] | Methemoglobin formation [5] | Activity (Aspergillus fumigatus) | IC50 (Staphylococcus aureus [6]) | MIC (Staphylococcus aureus [6]) | IC50 [9] | IC50 (Plasmodium falciparum [7]; [15]) | Activity (Plasmodium berghei [11]) | other results |
| --- | --- | --- | --- | --- | --- | --- | --- | --- | --- | --- | --- | --- | --- | --- | --- | --- | --- | --- | --- | --- | --- |
| COc1cc(NC(C)CCCNC(=O)N[C@H](CCCCN)C(=O)NCCCC(C)Nc2cc(OC)cc3cccnc23)c2ncccc2c1.Cl (stereo partly specified) | 162 µM | inactive | inactive | inactive | Non-toxic | inactive | 36 µg/mL | 18.5 µg/mL | 10 µg/mL | 20 µg/mL | inactive | inactive | inactive | 2.8% | inactive | 10 µg/mL | 20 µg/mL |  |  |  | IC50 (Candida albicans [2]): Not Active; MFC (Cryptococcus neoformans): 20 µg/mL; IC50 [4]: Not Active |
| COc1cc(NC(C)CCCNC(=O)NC(CCCN)C(=O)NCCCC(C)Nc2cc(OC)cc3cccnc23)c2ncccc2c1 (single isomer, unassigned; 40) |  | inactive | inactive | inactive |  | inactive |  |  |  |  | inactive | inactive | inactive |  | inactive |  |  |  |  |  |  |
| CCCCCOc1c(OC)cc(NC(C)CCCNC(=S)NCCCC(C)Nc2cc(OC)c(OCCCCC)c3c(CC)ccnc23)c2nccc(CC)c12.Cl.Cl (stereo unspecified) | > 1000 µM | inactive |  |  | Non-toxic | inactive |  | 40 µg/mL | 10 µg/mL | 20 µg/mL | inactive | inactive |  | 1.7% | inactive | 3.5 µg/mL | 5 µg/mL | 15 µg/mL |  |  | IC50 (Plasmodium falciparum [7]): Not Active; IC50 (Plasmodium falciparum [8]): 4.76 µg/mL; IC90 (Leishmania donovani): inactive; MFC (Cryptococcus neoformans): 20 µg/mL; MIC [9]: 20 µg/mL; IC50 (Candida albicans [10]): 10 µg/mL; MIC (Candida albicans [10]): 20 µg/mL; MBC (Staphylococcus aureus [6]): 10 µg/mL |
| COc1cc(NC(C)CCCNC(=O)CC[C@H](N)C(=O)NCCCC(C)Nc2cc(OC)cc3ccc(C(C)(C)C)nc23)c2nc(C(C)(C)C)ccc2c1.Cl (stereo partly specified) | > 1000 µM |  |  |  | Non-toxic |  | 10.7 µg/mL | 3.9 µg/mL |  |  |  | inactive | inactive | 3.3% |  | 8.5 µg/mL | 20 µg/mL |  | 4.7 µg/mL | inactive | IC50 (Plasmodium falciparum [8]): 2.3 µg/mL; IC50 [4]: Not Active; MBC (Staphylococcus aureus [6]): 20 µg/mL |
| COc1cc(NC(C)CCCNC(=O)C[C@@H](N)C(=O)NCCCC(C)Nc2cc(OC)cc3cccnc23)c2ncccc2c1.Cl (stereo partly specified) | 120 µM |  |  | inactive | Non-toxic |  | 31 µg/mL | 11.5 µg/mL |  |  |  | inactive |  | 7.25% |  | 15 µg/mL |  | 15 µg/mL | 3.3 µg/mL |  | MIC (Staphylococcus aureus [3]): inactive; MIC [9]: 20 µg/mL |
| COc1cc(NC(C)CCCNC(=O)N[C@@H](CCCN)C(=O)NCCCC(C)Nc2cc(OC)cc3ccc(C(C)(C)C)nc23)c2nc(C(C)(C)C)ccc2c1.Cl (stereo partly specified) | 152 µM | inactive | inactive |  | Non-toxic | inactive | 33 µg/mL | 18 µg/mL | 15 µg/mL | 20 µg/mL | inactive | inactive |  | 0.2% | inactive | 6.5 µg/mL | 20 µg/mL | 15 µg/mL | 4 µg/mL |  | IC50 (Candida albicans [10]): 15 µg/mL; MBC (Staphylococcus aureus [6]): 20 µg/mL |
| COc1cc(NC(C)CCCNC(=O)C[C@H](N)C(=O)NCCCC(C)Nc2cc(OC)cc3ccc(C(C)(C)C)nc23)c2nc(C(C)(C)C)ccc2c1.Cl (stereo partly specified) | 140 µM | inactive | inactive |  | Non-toxic | inactive | 33 µg/mL | 15 µg/mL | 10 µg/mL | 20 µg/mL | inactive | inactive | inactive | 1.55% | inactive | 6.5 µg/mL |  |  |  | inactive | IC50 (Plasmodium falciparum [7]): Not Active; IC50 (Candida albicans [2]): Not Active; MFC (Cryptococcus neoformans): 20 µg/mL; IC50 [4]: Not Active; MBC (Staphylococcus aureus [6]): 20 µg/mL |
| COc1cc(NC(C)CCCNCC(=O)NCCCC(C)Nc2cc(OC)cc3ccc(C(C)(C)C)nc23)c2nc(C(C)(C)C)ccc2c1.Cl.Cl (stereo unspecified) | 75 µM |  |  | inactive | Non-toxic |  | 7.8 µg/mL | 2.9 µg/mL |  |  |  | inactive | inactive | 1.1% |  | 15 µg/mL | 20 µg/mL | 15 µg/mL | 1.5 µg/mL |  | IC50 (Plasmodium falciparum [8]): 1.3 µg/mL |
| CCCCCOc1c(OC)cc(NC(C)CCCNC(=O)NCCCC(C)Nc2cc(OC)c(OCCCCC)c3c(CC)ccnc23)c2nccc(CC)c12.Cl.Cl (stereo unspecified) | 80 µM |  |  | inactive | Non-toxic |  | 7 µg/mL | 3.5 µg/mL |  |  |  | inactive | inactive | 4.7% |  | 8.5 µg/mL | 20 µg/mL |  | 1.7 µg/mL |  | IC50 (Plasmodium falciparum [8]): 1.3 µg/mL; IC50 [4]: Not Active |
| COc1cc(NC(C)CCCN)c2ncccc2c1 (stereo unspecified) [PRIMAQUINE] | > 1000 µM |  |  |  | Non-toxic |  |  |  |  |  |  |  |  | 10% |  |  |  |  |  | inactive | Activity (Plasmodium berghei [12]): inactive; IC90 (Leishmania donovani): inactive |
| COc1cc(NC(C)CCCNC(=O)C[C@H](N)C(=O)NCCCC(C)Nc2cc(OC)cc3cccnc23)c2ncccc2c1.Cl (stereo partly specified) | 185 µM | inactive | inactive | inactive | Non-toxic | inactive | 30 µg/mL |  | 7.5 µg/mL | 10 µg/mL | inactive | inactive | inactive | 5.4% | inactive | 15 µg/mL | 20 µg/mL | 20 µg/mL | 4.76 µg/mL |  | IC50 (Candida albicans [2]): Not Active; IC50 (Plasmodium falciparum [8]): 3.8 µg/mL; MFC (Cryptococcus neoformans): 10 µg/mL |
| COc1cc(NC(C)CCCNC(=O)NC(CCCNC(=N)N)C(=O)NCCCC(C)Nc2cc(OC)cc3cccnc23)c2ncccc2c1 (single isomer, unassigned; 36) |  | inactive | inactive |  |  | inactive |  |  |  |  | inactive |  |  |  | inactive |  |  |  |  | Active | Activity (Plasmodium berghei [13]): inactive |
| COc1cc(NC(C)CCCNC(=O)CC[C@H](N)C(=O)NCCCC(C)Nc2cc(OC)cc3cccnc23)c2ncccc2c1.Cl (stereo partly specified) | 85 µM | inactive | inactive | inactive | Non-toxic | inactive | 35 µg/mL | 16 µg/mL | 15 µg/mL | 20 µg/mL | inactive | inactive |  | 13.35% | inactive | 15 µg/mL | 20 µg/mL | 15 µg/mL |  | Active | IC50 (Candida albicans [2]): Not Active; Activity (Plasmodium berghei [14]): Active; Activity (Plasmodium berghei [13]): Active; Activity (Plasmodium berghei [12]): Active; MFC (Cryptococcus neoformans): 20 µg/mL; MIC [9]: 20 µg/mL |
| COc1cc(NC(C)CCCNC(=O)NC(CCCN)C(=O)NCCCC(C)Nc2cc(OC)cc3cccnc23)c2ncccc2c1 (single isomer, unassigned; 37) |  | inactive | inactive |  |  | inactive |  |  |  |  | inactive |  |  |  | inactive |  |  |  |  | inactive |  |

From ChEMBL document CHEMBL1641445, “Synthesis, antiprotozoal, antimicrobial, β-hematin inhibition, cytotoxicity and methemoglobin (MetHb) formation activities of bis(8-aminoquinolines)” (Bioorg Med Chem, 2011)
